Results: ChEMBL document CHEMBL1629599, “A small-molecule screen identifies the antipsychotic drug pimozide as an inhibitor of Listeria monocytogenes infection” (2009)
Calls of active or inactive are those of the source. The calls are words filed in the database; no cut-off is given here.

Assays:
[1] = test system: Listeria monocytogenes; assay: Antimicrobial activity against Listeria monocytogenes DH-L1252 infected in murine bone marrow macrophages assessed as decrease in GFP reporter gene expression at 18.1 uM after 15 hrs; type: functional, organism-based
Procedure, shortened: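 Primary BALB/c bone marrow macrophages (differentiated 6 days with L929 supernatant) are treated with 18.1 µM compound or DMSO, then infected with GFP-expressing 10403S (DH-L1252) at MOI 1:2. Extracellular bacteria are killed with 5 µg/ml gentamicin after 1 h. At 15 h post-infection, cells are fixed with paraformaldehyde and Hoechst-stained, and GFP is imaged by automated microscopy. Three independent infections in duplicate.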

[2] = test system: Listeria monocytogenes; assay: Antimicrobial activity against Listeria monocytogenes DH-L1252 infected in murine bone marrow macrophages assessed as decrease in growth rate at 18.1 uM after 6 hrs; type: functional, organism-based
[3] = test system: Listeria monocytogenes; assay: Antimicrobial activity against Listeria monocytogenes DH-L1252 infected in murine bone marrow macrophages assessed as log reduction in intracellular bacterial count upto 10 hrs; type: functional
Procedure, shortened: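 BALB/c bone-marrow macrophages were seeded at 4 × 10^5/well 24 h ahead and pretreated 2 h with 18.1 µM drug or DMSO. They were infected at MOI 1:2 in antibiotic-free medium with washed Listeria grown 14–16 h in BHI at 30°C without shaking, with drug present throughout. At 1 h, 5 µg/ml gentamicin was added. At each time point cells were lysed in 0.1% Triton X-100 and CFU counted on LB agar, in triplicate.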

[4] = test system: Listeria monocytogenes; assay: Antimicrobial activity against Listeria monocytogenes DH-L1252 infected in murine bone marrow macrophages assessed as intracellular bacterial replication upto 10 hrs; type: functional, organism-based
Procedure, shortened: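 BALB/c bone marrow macrophages (4 × 10^5/well) are pretreated 2 h with 18.1 µM compound or DMSO, then infected with washed wild-type 10403S at MOI 1:2 in the presence of compound. At 1 h, medium with 5 µg/ml gentamicin plus compound is added. At set times, cells are lysed in 0.1% Triton X-100 and lysates plated on LB agar for CFU. Triplicates.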

[5] = test system: Listeria monocytogenes; assay: Inhibition of internalization of Listeria monocytogenes 10403S into murine bone marrow macrophages pretreated at 2.5 to 20 uM for 2 hrs; type: functional
Procedure, shortened: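 Bone marrow macrophages are pretreated 2 h with twofold compound dilutions, then infected with wild-type 10403S at MOI 10:1. Extracellular bacteria are killed with 50 µg/ml gentamicin at 30 min. At 90 min, cells are lysed and intracellular CFU enumerated. Three experiments in triplicate, fitted by linear regression.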

[6] = test system: Listeria monocytogenes; assay: Inhibition of internalization of Listeria monocytogenes 10403S into murine J774 cells pretreated at 18.1 uM for 2 hrs; type: functional
Procedure, shortened: (§1)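 J774 or RAW 264.7 cells (4 × 10^5/well) are pretreated 2 h with 18.1 µM compound or DMSO, then infected with washed wild-type 10403S at MOI 10:1 with compound. At 30 min, medium with 50 µg/ml gentamicin plus compound is added. At 90 min, cells are lysed in 0.1% Triton X-100 and intracellular CFU plated on LB agar. Triplicates.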

[7] = test system: Listeria monocytogenes; assay: Inhibition of internalization of Listeria monocytogenes 10403S into murine Raw 264.7 cells pretreated at 18.1 uM for 2 hrs; type: functional; settings: RAW264.7; procedure, shortened: as §1
[8] = test system: Bacillus subtilis; assay: Inhibition of internalization of Bacillus subtilis into murine murine bone marrow macrophages pretreated at 18.1 uM for 2 hrs; type: functional
Procedure, shortened: (§2)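 Gentamicin protection assay: bone marrow macrophages (4 × 10^5/well) pretreated 2 h with 18.1 µM compound or DMSO, then infected with B. subtilis 3610 (MOI 1.5:1), Salmonella Typhimurium IR715 (MOI 20:1) or E. coli K12 MM294 (MOI 20:1), all grown in LB at 37°C. After 30 min, 50 µg/ml gentamicin plus compound added; lysed at 90 min; CFU on LB agar; triplicates.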

[9] = test system: Salmonella typhimurium; assay: Inhibition of internalization of Salmonella enterica serovar Typhimurium into murine murine bone marrow macrophages pretreated at 18.1 uM for 2 hrs; type: functional, Salmonella enterica subsp. enterica serovar Typhimurium; procedure, shortened: as §2
[10] = test system: Escherichia coli; assay: Inhibition of internalization of Escherichia coli K-12 into murine murine bone marrow macrophages pretreated at 18.1 uM for 2 hrs; type: functional; procedure, shortened: as §2
[11] = test system: Listeria monocytogenes; assay: Inhibition of internalization of Listeria monocytogenes DH-L1252 into murine bone marrow macrophages assessed as reduction in vacuolar escape of bacteria using phalloidin staining; type: functional
Procedure, shortened: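 Bone marrow macrophages on coverslips are treated 2 h with 18.1 µM compound or DMSO, then infected 30 min at MOI 10:1 with GFP 10403S grown to OD600 ~0.5 at 37°C. Gentamicin (50 µg/ml) plus compound is added. At 90 min, cells are fixed and stained with Texas Red-phalloidin and Hoechst. At least 100 bacteria per coverslip are scored as percent F-actin-associated.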

[12] = test system: Listeria monocytogenes; assay: Antimicrobial activity against Listeria monocytogenes 10403S infected in L2 cells assessed as intracellular bacterial replication; type: functional, cell-based
Procedure, shortened: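 L2 fibroblasts (2 × 10^5/well, seeded 24 h before) are pretreated 2 h with 18.1 µM compound or DMSO. They are then infected with washed wild-type 10403S grown 14–16 h at 30°C in BHI, in antibiotic-free medium with compound. At 1 h, medium with 50 µg/ml gentamicin plus compound is added. At set times, cells are lysed in 0.1% Triton X-100 and lysates plated on LB agar for CFU. Triplicates.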

[13] = test system: Listeria monocytogenes; assay: Antimicrobial activity against Listeria monocytogenes 10403S infected in L2 cells assessed as decrease in number of plaque formation at 18.1 uM after 1 hr; type: functional, cell-based
[14] = test system: Listeria monocytogenes; assay: Antimicrobial activity against Listeria monocytogenes 10403S infected in L2 cells assessed as decrease in plaque size at 18.1 uM after 1 hr; type: functional; settings: L2, 1 h
Procedure, shortened: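 Wild-type L. monocytogenes grown 14–16 h, PBS-washed, infects L2 fibroblast monolayers (2 × 10^6 cells/well, seeded 24 h before) at MOI 1:5 after 2 h compound or DMSO pretreatment. At 1 h, wash and add agarose overlay with 30 µg/ml gentamicin plus 18.1 µM compound. Neutral red overlay added at 72 h. Plates scanned at 96 h; diameters of 10 plaques per well expressed as percent of DMSO; three independent experiments.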

[15] = test system: Listeria monocytogenes; assay: Inhibition of Listeria monocytogenes 10403S entry into murine bone marrow macrophages at 18.1 uM after 30 mins in calcium-free medium; type: functional; settings: 0.5 h
Procedure, shortened: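 Bone marrow macrophages are preincubated 30 min in calcium-free buffer (NaCl, KCl, MgCl2, 0.1 mM EGTA, glucose, HEPES, pH 7.35) with 18.1 µM compound or DMSO. They are then infected with wild-type 10403S for 15 min. Calcium-free medium with 50 µg/ml gentamicin plus compound is added. At 45 min, cells are lysed and intracellular CFU plated on LB agar. Triplicates.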

## O=c1[nH]c2ccccc2n1C1CCN(CCCC(c2ccc(F)cc2)c2ccc(F)cc2)CC1 [PIMOZIDE]
[1]
  Activity: Active
[2]
  Activity: inactive
[3]
  FC: 1
[4]
  Activity: inactive
[5]
  inhibition: Dose-dependent effect
[6]
  inhibition at 18.1 µM: 75%
[7]
  inhibition at 18.1 µM: 95%
[8]
  inhibition at 18.1 µM: 73%
[9]
  inhibition at 18.1 µM: 64%
[10]
  inhibition at 18.1 µM: 60%
[11]
  inhibition (INH): 26.3%
[12]
  Activity: inactive
[13]
  inhibition: Active
[14]
  inhibition at 18.1 µM: 47.1%
[15]
  inhibition at 18.1 µM: 95%
